Measurements taken from ChEMBL document CHEMBL4177761, “Highlights of the Structure-Activity Relationships of Benzimidazole Linked Pyrrolidines Leading to the Discovery of the Hepatitis C Virus NS5A Inhibitor Pibrentasvir (ABT-530)” (J Med Chem, 2018).
Substitutions are numbered along the chain they refer to.

Legend:
[1] = AUClast in mouse at 3 mg/kg, iv by LC-MS method; format: ADME, organism-based; set-up: dose 3 mg/kg, route intravenous, time 0 - last; details: in vivo
Procedure, shortened: (§1)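 Single dose, 3 mg/kg, in mouse or rat. IV vehicle: DMSO:Tween 80:PEG-400:D5W 2:5:20:73 (v/v). PO vehicle: Phosol 53 MCT:PEG-400:Poloxamer 124:Cremophor RH40 40:20:20:20 (w/w). Acetonitrile protein precipitation, then LC-MS/MS in negative-ion MRM against an internal standard; LOQ ~20 ng/mL.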

[2] = molecular target: T1, Nonstructural protein 5A (Hepatitis C virus) (UniProt Q5L478); experiment: Inhibition of NS5A Q30R mutant in HuH7 cell infected HCV genotype 1a H77 assessed as decrease in viral replication after 4 days by luciferase reporter gene assay relative to wild type protein; details: Hepatitis C virus (isolate H77)
T1 sequence (whole entry): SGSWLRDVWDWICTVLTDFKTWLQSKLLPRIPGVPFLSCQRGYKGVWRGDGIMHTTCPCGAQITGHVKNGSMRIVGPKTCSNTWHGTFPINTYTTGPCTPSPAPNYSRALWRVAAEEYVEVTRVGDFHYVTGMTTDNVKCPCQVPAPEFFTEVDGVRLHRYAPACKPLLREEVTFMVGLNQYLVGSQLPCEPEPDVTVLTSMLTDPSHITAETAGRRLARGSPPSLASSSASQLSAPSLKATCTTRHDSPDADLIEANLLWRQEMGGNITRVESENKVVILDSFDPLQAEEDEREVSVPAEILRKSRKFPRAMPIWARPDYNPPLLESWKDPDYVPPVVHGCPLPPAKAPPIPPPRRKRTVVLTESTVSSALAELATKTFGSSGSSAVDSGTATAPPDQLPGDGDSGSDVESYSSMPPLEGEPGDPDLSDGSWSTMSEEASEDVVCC
Procedure, shortened: (§2)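 Stable subgenomic luciferase replicons in Huh-7 cells: genotype 1a-H77 carrying NS5A substitutions M28T, Q30E, Q30R, Y93C, Y93H or Y93N, tested alongside the wild-type replicon. Cells are incubated 4 days with compound in DMEM with 5% FBS. Luciferase read-out, EC50 by 4-parameter logistic fit, and fold change versus wild type.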

[3] = Cmax in mouse at 3 mg/kg, po by LC-MS method; format: ADME, organism-based; set-up: dose 3 mg/kg, route oral; details: in vivo; procedure, shortened: as §1
[4] = test system: T2, Nonstructural protein 5A (Hepatitis C virus), Q5L478 [Y93H]; experiment: Inhibition of NS5A Y93H mutant in HuH7 cell infected HCV genotype 1b Con1 assessed as decrease in viral replication after 4 days by luciferase reporter gene assay relative to wild type protein; details: Hepatitis C virus (isolate Con1)
T2 sequence (whole entry): T1 sequence (whole entry) with Y93H
Procedure, shortened: as §2, with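 “1b-Con1” for “1a-H77”, “NS5A” for “NS5A substitutions M28T, Q30E, Q30R, Y93C,”, “from a” for “by”, “expressed as” for “and”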

[5] = test system: T3, Nonstructural protein 5A (Hepatitis C virus), Q5L478 [Y93C]; experiment: Inhibition of NS5A Y93C mutant in HuH7 cell infected HCV genotype 1a H77 assessed as decrease in viral replication after 4 days by luciferase reporter gene assay relative to wild type protein; details: Hepatitis C virus (isolate H77); procedure, shortened: as §2
T3 sequence (whole entry): T1 sequence (whole entry) with Y93C

[6] = Oral bioavailability in rat at 3 mg/kg by LC-MS method; format: ADME, organism-based; details: in vivo; procedure, shortened: as §1
[7] = Plasma clearance in dog at 1 mg/kg, iv by LC-MS method; format: ADME, organism-based, Canis lupus familiaris
Procedure, shortened: (§3)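 Single dose in dog or monkey, 1 mg/kg IV or 2.5 mg/kg PO. Plasma drug measured by LC-MS after acetonitrile protein precipitation with an internal standard. Quantified by linear regression of parent/internal-standard peak-area ratio against spiked standards.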

[8] = Tmax in rat at 3 mg/kg, po by LC-MS method; format: ADME, organism-based; details: in vivo
Procedure, shortened: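 Single 3 mg/kg oral dose in rat, formulated in 40:20:20:20 (w/w) Phosol 53 MCT:PEG-400:Poloxamer 124:Cremophor RH40. Heparinized plasma drawn at 0.25, 0.5, 1, 2, 4, 6, 9, 12 and 24 h. Acetonitrile protein precipitation, then LC-MS in negative-ion MRM mode. Levels read from peak-area ratio to internal standard against spiked standards by linear regression; LOQ ~20 ng/mL.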

[9] = Plasma clearance in mouse at 3 mg/kg, iv by LC-MS method; format: ADME, organism-based; procedure, shortened: as §1
[10] = Drug level in monkey at 2.5 mg/kg, po at 24 hrs by LC-MS method; format: ADME, organism-based, Macaca mulatta; details: rhesus monkey, in vivo, read-out: Drug uptake; procedure, shortened: as §3
[11] = Cmax in monkey at 2.5 mg/kg, po by LC-MS method; format: ADME, organism-based, Macaca mulatta; set-up: dose 2.5 mg/kg, route oral; details: rhesus monkey, in vivo; procedure, shortened: as §3
[12] = AUClast in monkey at 2.5 mg/kg, po by LC-MS method; format: ADME, organism-based, Macaca mulatta; set-up: dose 2.5 mg/kg, time 0 - last, route oral; details: rhesus monkey, in vivo; procedure, shortened: as §3
[13] = Apparent volume of distribution in monkey at 1 mg/kg, iv by LC-MS method; format: ADME, organism-based, Macaca mulatta; details: rhesus monkey, in vivo, read-out: Vc; procedure, shortened: as §3
[14] = Oral bioavailability in dog at 2.5 mg/kg by LC-MS method; format: ADME, organism-based, Canis lupus familiaris; details: in vivo; procedure, shortened: as §3

## COC(=O)N[C@H](C(=O)N1CCC[C@H]1c1nc2cc([C@H]3CC[C@H](c4cc5nc([C@@H]6CCCN6C(=O)[C@@H](NC(=O)OC)[C@@H](C)OC)[nH]c5cc4F)N3c3cc(F)c(N4CCC(c5ccc(F)cc5)CC4)c(F)c3)c(F)cc2[nH]1)[C@@H](C)OC [PIBRENTASVIR]
[1]
  AUC(0-t): 252 µg·h/mL
[2]
  fold change (FC): 1.7
[3]
  Cmax: 1140 nM
[4]
  fold change (FC): 0.6
[5]
  fold change (FC): 1.7
[6]
  bioavailability: 9.9%
[7]
  clearance: 1.62 mL/min/kg
[8]
  Tmax: 5.3 h
[9]
  clearance: < 0.05 mL/min/kg
[10]
  concentration at 24 h: 17 nM
[11]
  Cmax: 260 nM
[12]
  AUC(0-t): 2.25 µg·h/mL
[13]
  Vd: 0.07 L/kg
[14]
  bioavailability: 29.8%
